ChEMBL document CHEMBL1138035, “Antitumor agents. 250. Design and synthesis of new curcumin analogues as potential anti-prostate cancer agents” (J Med Chem, 2006)

How the values were obtained:
LNCaP [1] = test: Cytotoxicity against human LNCaP cell line; assay type: functional, cell-based
PC-3 [2] = test: Cytotoxicity against human PC3 cell line; assay type: functional, cell-based
PC-3 [3] = test: Inhibition of growth of human PC3 cell line at 20 ug/ml; assay type: functional
Outline: (§1)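 Growth assay in human prostate cancer cells (LNCaP in RPMI, PC-3 in DMEM, each with 10% fetal calf serum and antibiotics). Cells were exposed to compound for 2 days. Value is % inhibition of cell growth at 20 μg/ml. Variation between replicate experiments was ≤5%.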

[4] = target: T1, Androgen receptor (Homo sapiens) (UniProt P10275); test: Antiandrogenic activity against human PC3 cell line transfected with wild-type AR by AR transactivation assay in presence of […] at 5 uM; assay type: functional, cell-based; details: PC-3
T1 sequence (whole entry): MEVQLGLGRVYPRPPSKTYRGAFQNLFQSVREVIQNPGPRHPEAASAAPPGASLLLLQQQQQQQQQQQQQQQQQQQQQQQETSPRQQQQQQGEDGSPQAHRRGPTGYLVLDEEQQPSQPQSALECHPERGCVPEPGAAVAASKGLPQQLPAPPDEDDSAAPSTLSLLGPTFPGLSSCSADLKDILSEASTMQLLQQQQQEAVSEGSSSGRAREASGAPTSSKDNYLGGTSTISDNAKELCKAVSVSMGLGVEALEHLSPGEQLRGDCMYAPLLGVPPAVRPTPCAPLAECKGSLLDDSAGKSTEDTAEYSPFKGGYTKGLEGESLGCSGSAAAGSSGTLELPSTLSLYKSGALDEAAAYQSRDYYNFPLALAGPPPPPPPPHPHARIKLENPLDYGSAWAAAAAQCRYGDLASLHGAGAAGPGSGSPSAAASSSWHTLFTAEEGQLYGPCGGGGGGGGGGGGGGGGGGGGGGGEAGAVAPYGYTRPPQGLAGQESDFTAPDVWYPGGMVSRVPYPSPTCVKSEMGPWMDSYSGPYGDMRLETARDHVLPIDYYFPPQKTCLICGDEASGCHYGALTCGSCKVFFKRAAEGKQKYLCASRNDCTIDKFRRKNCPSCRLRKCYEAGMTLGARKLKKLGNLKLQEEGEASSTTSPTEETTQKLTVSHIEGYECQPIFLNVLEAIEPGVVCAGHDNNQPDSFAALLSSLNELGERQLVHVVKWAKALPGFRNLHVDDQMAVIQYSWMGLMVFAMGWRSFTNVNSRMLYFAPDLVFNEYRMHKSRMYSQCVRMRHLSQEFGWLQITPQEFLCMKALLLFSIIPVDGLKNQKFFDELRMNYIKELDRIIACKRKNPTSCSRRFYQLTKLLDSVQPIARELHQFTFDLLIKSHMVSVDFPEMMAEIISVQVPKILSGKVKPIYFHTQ
Outline: (§2)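 PC-3 host cells (no functional AR), kept in DMEM with 10% fetal calf serum and antibiotics, were plated 24 h before transfection. They were transfected for 5 h (SuperFect) with wild-type AR plasmid pSG5AR, MMTV-luciferase reporter and pRL-SV40 control, then moved to DMEM with 10% charcoal-stripped serum. After 24 h, cells got 1 nM DHT plus compound for 24 h. Dual-luciferase signal was normalized to the internal control and given as % of DHT-only.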

[5] = target: T1, Androgen receptor (Homo sapiens); test: Antiandrogenic activity against human LNCaP cell line by AR transactivation assay in presence of […] at 5 uM; assay type: functional, cell-based
Outline: (§3)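 LNCaP cells (endogenous mutant AR), kept in RPMI with 10% fetal calf serum and antibiotics, were plated 48 h before transfection. They were transfected for 5 h (SuperFect) with MMTV-luciferase reporter plus pRL-SV40 internal control, then moved to RPMI with 10% charcoal dextran-stripped serum. After 24 h, cells got 1 nM DHT plus compound for 24 h. Read-out was dual luciferase normalized to the internal control, as % of DHT-alone transactivation.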

[6] = target: T1, Androgen receptor (Homo sapiens); test: Antiandrogenic activity against human PC3 cell line transfected with wild-type AR by AR transactivation assay in presence of […] at 3 uM; assay type: functional, cell-based; details: PC-3; outline: as §2
[7] = target: T1, Androgen receptor (Homo sapiens); test: Antiandrogenic activity against human LNCaP cell line by AR transactivation assay in presence of […] at 3 uM; assay type: functional, cell-based; outline: as §3
LNCaP [8] = test: Inhibition of growth of human LNCaP cell line at 20 ug/ml; assay type: functional; outline: as §1
[9] = Homo sapiens, PC-3, read-out: IC50

Row | SMILES | IC50 (LNCaP [1]) [µM] | IC50 (PC-3 [2]; [9]) [µM] | other results
1 | Cc1cc(/C=C/C(=O)/C=C(O)/C=C/c2ccc(O)c(C)c2)ccc1O | 1.8 |  | IC50 (PC-3 [2]; pc-3): 4.8 µM
2 | CCOC(=O)CCC(F)(C(=O)/C=C/c1ccc(O)c(OC)c1)C(=O)/C=C/c1ccc(O)c(OC)c1 | 6.3 | 9.8 | 
3 | COc1ccc(/C=C/C(=O)C(/C=C/CO)=C(O)/C=C/c2ccc(OC)c(OC)c2)cc1OC | 0.2 | 1.3 | 
4 | CCOc1ccc(/C=C/C(=O)/C=C(O)/C=C/c2ccc(OCC)c(OC)c2)cc1OC | 6.5 | 20.3 | 
5 | CCNC(=O)/C=C/C(C(=O)/C=C/c1ccc(OC)c(OC)c1)=C(O)\C=C\c1ccc(OC)c(OC)c1 | 0.6 | 1.2 | 
6 | COc1ccc(/C=C/C(O)=C/C(C)=O)c(OC)c1OC | 5.8 | 7.8 | 
7 | COc1cc(/C=C/C(O)=C/C(=O)/C=C/c2cccs2)ccc1O | 6.3 | 7.7 | 
8 | COc1ccc(/C=C/C(=O)/C=C(O)/C=C/c2ccc(OC)c(C)c2)cc1C | 7.7 | > 27.4 | inhibition at 20 µg/mL (PC-3 [3]): 44%
9 | COc1cc(OC)c(OC)cc1/C=C/C(O)=C/C(C)=O | 12.5 | 10.5 | 
10 | CCOC(=O)CC/C(C(=O)/C=C/c1ccc(OC)c(OC)c1)=C(O)\C=C\c1ccc(O)c(OC)c1 | 2.1 | 6.3 | 
11 | CCOC(=O)CC/C(C(C)=O)=C(O)\C=C\c1ccc(O)c(OC)c1 | 51.5 | 43.7 | 
12 | COc1cc(OC)c(OC)cc1/C=C/C(=O)/C=C(O)/C=C/c1ccc(OC)c(OC)c1 | 8.6 | 8.2 | 
13 | COc1ccc(/C=C/C(=O)C(C)(F)C(=O)/C=C/c2ccc(OC)c(OC)c2)cc1OC | 6.4 | 4.6 | 
14 | COc1ccc(/C=C/C(=O)CC(O)/C=C/c2ccc(OC)c(OC)c2)cc1OC (stereo not given) | 17.7 | 18.4 | 
15 | COc1ccc(/C=C/C(O)=C/C(=O)/C=C/c2ccc(OC)c(OC)c2OC)cc1OC | 7.7 | 9.1 | 
16 | COc1ccc(CCC(=O)CC(O)CCc2ccc(OC)c(OC)c2)cc1OC (stereo not given) | 10.8 |  | inhibition at 20 µg/mL (PC-3 [3]): 33%
17 | COc1ccc(/C=C/C(=O)/C=C/c2ccc(OC)c(OC)c2)cc1OC | 3.4 | 3.8 | 
18 | COc1ccc(/C=C/C(=O)C(C)C(=O)/C=C/c2ccc(OC)c(OC)c2)cc1OC | 5.8 | 3.5 | 
19 | COc1cc(/C=C/C(O)=C/C(=O)/C=C/c2ccc[nH]2)ccc1O | 13.6 | 15.4 | 
20 | CCOC(=O)CC/C(C(=O)/C=C/c1ccc(OC2CCCCO2)c(OC)c1)=C(O)\C=C\c1ccc(OC2CCCCO2)c(OC)c1 (stereo not given) | 4.2 | 12.3 | 
21 | COc1ccc(/C=C/C(=O)/C=C/c2ccc(OC)cc2OC)c(OC)c1 | 21.8 | 18.7 | 
22 | COc1cc(/C=C/C(O)=C/C(C)=O)ccc1O | 6.2 | 8 | 
23 | COc1cc(/C=C/C(=O)/C(C(C)=O)=C(O)/C=C/c2ccc(O)c(OC)c2)ccc1O | 8.8 | 23.4 | 
24 | COc1ccc(/C=C/C(O)=C/C(=O)/C=C/c2ccc(OC)c(OC)c2)cc1O | 4.8 | 5.5 | 

Row | SMILES | IC50 (LNCaP [1]) [µM] | IC50 (PC-3 [2]; [9]) [µM] | other results
25 | CCOC(=O)CCC(F)(C(=O)/C=C/c1ccc(OC2CCCCO2)c(OC)c1)C(=O)/C=C/c1ccc(OC2CCCCO2)c(OC)c1 (stereo not given) | 7.3 | 6.3 | 
26 | COc1ccc(/C=C/C(=O)C(/C=C/C#N)=C(O)/C=C/c2ccc(OC)c(OC)c2)cc1OC | 0.2 | 0.7 | Activity [4]: 68%; Activity [5]: 42%
27 | COc1ccc(/C=C/C(O)=C/C(C)=O)cc1O | 5.3 | 6.1 | 
28 | COc1cc(/C=C/C(=O)/C=C/c2ccc(O)c(OC)c2)ccc1O | 1.4 | 2.4 | 
29 | CCOC(=O)CC/C(C(=O)/C=C/c1ccc(O)c(OC)c1)=C(O)\C=C\c1ccc(O)c(OC)c1 | 1.5 | 5.1 | Activity [4]: 13%; Activity [5]: 4%
30 | COc1cc(/C=C/C=C/C(=O)/C=C(O)/C=C/C=C/c2ccc(O)c(OC)c2)ccc1O | 4.4 | 10.6 | 
31 | COc1cc(OC)c(OC)cc1/C=C/C(=O)/C=C(O)/C=C/c1cc(OC)c(OC)cc1OC | 2.9 | 2.4 | 
32 | COc1ccc(/C=C/C(=O)/C=C(O)/C=C/c2ccc(OC)c(O)c2)cc1O | 10.9 | 8.6 | 
33 | COc1ccc(/C=C/C(=O)/C=C(O)/C=C/c2ccc(OC)c(OC)c2)cc1OC | 1.3 | 1.1 | 
34 | COc1cc(/C=C/C(O)=C/C(=O)/C=C/c2ccc(CO)o2)ccc1O | 7.3 | 9 | 
35 | CCOC(=O)CC\C(C(=O)/C=C/C=C/c1ccc(O)c(OC)c1)=C(O)/C=C/C=C/c1ccc(O)c(OC)c1 | 3.1 | 6.4 | 
36 | CCO/C(O)=C/C=C(C(=O)/C=C/c1ccc(OC2CCCCO2)c(OC)c1)C(=O)/C=C/c1ccc(OC2CCCCO2)c(OC)c1 (stereo not given) | 2.6 | 3.1 | Activity [6]: 46%; Activity [7]: 54%
37 | COc1cc(/C=C/C(=O)/C=C(O)/C=C/c2ccc(OC)c(OC)c2)ccc1O | 3.3 | 6 | 
38 | COc1ccc(/C=C/C(=O)/C=C(O)/C=C/c2ccc(OC)cc2OC)c(OC)c1 | 11.8 |  | inhibition at 20 µg/mL (PC-3 [3]): 45%
39 | COc1ccc(/C=C/C(=O)NC(=O)/C=C/c2ccc(OC)c(OC)c2)cc1OC | 2.2 | > 10 | inhibition at 20 µg/mL (PC-3 [3]): 36%
40 | COc1ccc(/C=C/C(=O)/C=C(O)/C=C/c2ccc(OC)c(OC)c2OC)c(OC)c1OC | 4.8 | 8.1 | 
41 | COc1cc(/C=C/C(=O)/C=C(O)/C=C/c2ccc(OCC=C(C)C)c(OC)c2)ccc1OCC=C(C)C | 6.1 | > 19.8 | inhibition at 20 µg/mL (PC-3 [3]): 41%
42 | COc1cc(/C=C/C(=O)CC(=O)/C=C/c2ccc(O)c(OC)c2)ccc1O [CURCUMIN] | 3.8 | 7.7 | 
43 | CCO/C(O)=C/C=C(C(=O)/C=C/c1ccc(OC)c(OC)c1)C(=O)/C=C/c1ccc(OC)c(OC)c1 | 0.2 | 1 | Activity [4]: 40%; Activity [5]: 6%
44 | O=C(/C=C(O)/C=C/c1ccc(CO)o1)/C=C/c1ccc(CO)o1 |  |  | inhibition at 20 µg/mL (PC-3 [3]): 37%; inhibition at 20 µg/mL (LNCaP [8]): 37%
45 | CCO/C(O)=C/C=C(C(=O)/C=C/c1ccc(O)c(OC)c1)C(=O)/C=C/c1ccc(O)c(OC)c1 | 7 | 11.7 | 
46 | COc1ccc(/C=C/C(O)=C/C(C)=O)cc1OC | 6.6 | 7 | 
47 | COc1ccc(/C=C/C(O)=C/C(C)=O)c(OC)c1 | 9.9 | 12.3 | 
